LYPLA1 counter: LYPLA1 (human) inhibition in PME1 counter-screen | 0.16% of 320,000 active | recombinant LYPLA1, FP-Rh probe fluorescence polarization | O75608 | inhibition, % at 5.9 µM | AID 2174;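 active = inhibition above the mean of all tested compounds plus 3 SD, set per campaign, cut at about 14% in these data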;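 note: inhibitors block serine hydrolase probe labeling of LYPLA1 so polarization falls; 0% = enzyme with DMSO and 100% = wells lacking LYPLA1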
PME-1 inh: blocks human protein phosphatase methylesterase 1; Q9Y570; recombinant PME-1, FP-Rh probe fluorescence polarization; inhibition, % at 5.9 µM; 0.53% of 320,000 active; AID 2130;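 active = inhibition above the campaign mean of all compounds plus 3 SD, cut at about 26% in these data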;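 note: competitive labeling of PME-1 active site by serine hydrolase directed probe; 0% = PME-1 with DMSO and 100% = wells lacking PME-1 enzyme; inhibitors block probe labeling so polarization falls and inhibition rises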
Target sequence (Q9Y570 whole entry, looked up): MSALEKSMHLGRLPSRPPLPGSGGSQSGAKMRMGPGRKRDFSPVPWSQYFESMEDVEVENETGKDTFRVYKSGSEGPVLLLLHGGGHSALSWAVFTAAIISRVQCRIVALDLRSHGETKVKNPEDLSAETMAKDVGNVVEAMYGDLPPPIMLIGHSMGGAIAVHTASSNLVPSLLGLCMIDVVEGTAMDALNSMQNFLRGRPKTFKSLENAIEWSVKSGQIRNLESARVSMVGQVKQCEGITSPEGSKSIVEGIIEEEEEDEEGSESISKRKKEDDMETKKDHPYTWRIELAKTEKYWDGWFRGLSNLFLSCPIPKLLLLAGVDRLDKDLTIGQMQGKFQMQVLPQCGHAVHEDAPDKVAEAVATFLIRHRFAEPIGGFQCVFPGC
PAD4 FP inh: blocks human protein arginine deiminase 4. inhibition, % at 6.36 µM. recombinant PAD4, RCA probe fluorescence polarization. AID 485272. Q9UM07. 0.41% of 330,000 active;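 active = percent inhibition above a cutoff equal to the mean of all tested compounds plus 3 SD, cut at about 15% in these data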;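 note: 0% = PAD4 with RCA probe and DMSO and 100% = probe without PAD4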
LYPLA2 inh: counter-screen for PME1 inhibitors: inhibitors of human LYPLA2; O95372; recombinant LYPLA2, FP-Rh probe fluorescence polarization; inhibition, % at 5.9 µM; 0.38% of 320,000 active; AID 2177;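 active = inhibition above the screen-wide mean plus 3 SD, limit set per campaign, cut at about 26% in these data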;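 note: 0% = LYPLA2 with DMSO and 100% = wells lacking LYPLA2 enzyme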
RBBP9 inh: blocks human serine hydrolase RBBP9 | O75884 | recombinant RBBP9, FP-Rh probe fluorescence polarization | inhibition, % at 7.94 µM | 0.2% of 220,000 active;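 active = inhibition above the campaign mean of all tested compounds plus 3 SD, cut at about 14% in these data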;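 note: plate controls were DMSO wells with RBBP9 for no effect and wells lacking RBBP9 protein for full effect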
Target sequence (O75884 whole entry, looked up): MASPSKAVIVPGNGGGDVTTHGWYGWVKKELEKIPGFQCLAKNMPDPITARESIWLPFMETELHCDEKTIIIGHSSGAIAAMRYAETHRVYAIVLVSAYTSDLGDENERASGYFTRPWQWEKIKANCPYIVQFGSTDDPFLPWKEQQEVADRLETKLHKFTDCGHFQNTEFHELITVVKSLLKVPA
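Material: RBBP9 protein. Amount: RBBP9 at 2.5 µM in dispensed solution, before mixing. Schedule: 30 min then 45 min, 25 °C. Medium: Tris buffer pH 8.0, NaCl, Pluronic. Measured by: fluorescence polarization. Measure: percent inhibition from mP, scaled between DMSO and no-protein wells. Replication: one well per compound.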
Fam108B inh: counter-screen for RBBP9 inhibitors: inhibitors of mouse Fam108B | AID 1947 | 0.33% of 300,000 active | recombinant Fam108B, FP-Rh probe fluorescence polarization | inhibition, % at 9.51 µM;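 active = inhibition above the screen mean inhibition plus 3 SD, computed separately per campaign, cut at about 18% in these data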;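 note: inhibitors lower polarization as less probe binds the enzyme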
RBBP9 confirm: human RBBP9 inhibition, confirmation. 36% of 410 active. shares compounds with RBBP9 inh. inhibition, % at 7.94 µM. AID 1537. recombinant RBBP9, FP-Rh probe fluorescence polarization;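 active = inhibition above the hit cutoff derived for the primary screen, cut at about 15% in these data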;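 note: 0% = RBBP9 with DMSO and 100% = wells lacking RBBP9 protein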
Fam108b inh conf: Fam108b (mouse) hydrolase inhibition, confirmation assay; shares compounds with Fam108B inh; recombinant Fam108b, FP-Rh probe fluorescence polarization; inhibition, % at 9.51 µM; 44% of 930 active; AID 1978;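 active = inhibition above a limit from the primary screen, the mean over all compounds plus 3 SD, cut at about 19% in these data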;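 note: 0% = median of active Fam108b wells and 100% = catalytically dead S170A mutant; inhibitors free the probe so polarization falls as inhibition rises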
Fam108b inh: inhibits mouse Fam108b in gel-based ABPP. AID 588649. inhibition, % at 20 µM. 44% of 260 active. recombinant Fam108b, fluorophosphonate probe. shares compounds with Fam108B inh; in the data active = inhibition above about 40%
LYPLA1 conf: counter-screen for PME1 inhibitors: confirmation of human LYPLA1 inhibitors. shares compounds with LYPLA1 counter. recombinant LYPLA1, FP-Rh probe fluorescence polarization. inhibition, % at 5.9 µM. 69% of 480 active. AID 2233;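 active = mean inhibition across replicates above the hit cutoff set in the primary screen, cut at about 15% in these data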;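 note: loss of FP-Rh probe labeling of LYPLA1 seen as lower polarization; 0% = LYPLA1 with DMSO and 100% = wells lacking LYPLA1 enzyme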
LYPLA2 confirm: counter-screen for PME1 inhibitors: confirmation of human LYPLA2 inhibitors. 72% of 1,100 active. recombinant LYPLA2, FP-Rh probe fluorescence polarization. shares compounds with LYPLA2 inh. inhibition, % at 5.9 µM. AID 2232;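 active = mean inhibition across replicates above the hit cutoff set in the primary screen, cut at about 26% in these data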;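 note: blocked labeling of the enzyme by serine hydrolase FP-Rh probe lowers polarization; 0% = enzyme with DMSO and 100% = wells lacking LYPLA2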
PAD4 confirm: PAD4 (human) inhibition, confirmed | shares compounds with PAD4 FP inh | recombinant PAD4, RCA probe fluorescence polarization | inhibition, % at 6.36 µM | 28% of 1,200 active;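 active = mean inhibition across replicates above the hit cutoff set by the earlier primary screen, cut at about 15% in these data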;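 note: inhibitors block active-site labeling by the probe so polarization falls; 0% = PAD4 with probe and DMSO and 100% = probe without PAD4 enzyme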
An asterisk follows results filed as active; · = no result given. The list is not random: actives were taken first. Their share in the collection is about 1.3%.

SMILES	LYPLA1 counter	PME-1 inh	PAD4 FP inh	LYPLA2 inh	RBBP9 inh	Fam108B inh	Fam108b inh conf	others
CCOc1ccc(/C=N/Nc2cc(C)nc(N3CCOCC3)n2)cc1	-5	8	0	-3	-4	4	·
CN1CCN(CC(O)COc2ccc(C34CC5CC(CC(C5)C3)C4)cc2)CC1 (stereo not drawn)	·	·	·	·	-5	·	·
Cc1ccsc1/C=N/N=C/c1sccc1C	4	0	4	0	·	0	·
CCN(CC)c1cccc(OC2=NS(=O)(=O)c3ccccc32)c1	15*	11	65*	16	19*	6	·	RBBP9 confirm=16*;LYPLA1 conf=0;PAD4 confirm=-4
CCn1c(CSc2n[nH]c(N)n2)nc2cc(C(=O)O)ccc21	39*	31*	51*	38*	14	30*	41*	Fam108b inh=0;LYPLA1 conf=35*;LYPLA2 confirm=35*;PAD4 confirm=58*
O=C(Nn1cnc2ccccc2c1=O)c1ccccc1Cl	0	5	-3	3	-1	-2	·
COc1ccc(NC(=O)CN(C)C(=O)Cn2c(=O)oc3ccccc32)cc1	1	-3	-6	1	·	1	·
Cc1c(O)ccc(/C(Cc2ccc3ccccc3n2)=N\O)c1O	9	50*	-5	15	41*	25*	29*	RBBP9 confirm=47*
Cc1ccc(/C=C2\SC(=S)N(/N=C/c3cc([N+](=O)[O-])ccc3O)C2=O)o1	-4	5	-1	2	15*	25*	26*	RBBP9 confirm=23*
Clc1ccccc1CN1CCN(/N=C/C=C\c2ccco2)CC1	-3	2	0	-2	-7	1	·
O=S(=O)(c1ccccc1S(=O)(=O)N1CCCCC1)N1CCCCC1	-2	3	1	0	2	1	·
Cc1cc(C)c(S(=O)(=O)Nc2cc(SCC(=O)O)c(O)c3ccccc23)cc1C	1	15	49*	30*	16*	15	·	RBBP9 confirm=49*;LYPLA2 confirm=2
CCn1c(CSc2nnc3ccccn23)nc2cc(C(=O)O)ccc21	39*	41*	47*	43*	0	50*	55*	Fam108b inh=0;LYPLA1 conf=52*;LYPLA2 confirm=51*;PAD4 confirm=77*
O=C(COC(=O)/C=C/c1cccs1)Nc1nc(-c2cccc(Br)c2)cs1	-3	44*	-5	14	17*	21*	5	RBBP9 confirm=27*
Cn1c(=O)cc2c3c(c(N4CCCCC4)ccc31)C(=O)c1ccccc1-2	28*	40*	70*	38*	10	24*	19*	LYPLA1 conf=20*;LYPLA2 confirm=28*;PAD4 confirm=37*
CCn1c(CSc2nnc(-c3ccncc3)n2CCOC)nc2cc(C(=O)O)ccc21	31*	32*	48*	39*	-6	25*	35*	Fam108b inh=25;LYPLA1 conf=34*;LYPLA2 confirm=34*;PAD4 confirm=58*
COc1cc(/C=N/NC(=O)c2ccc(CSc3nc4ccccc4[nH]3)cc2)ccc1O	-31	-32	-6	-27	-15	24*	2
CC(=O)Nc1ccc(Nc2c3c4c(cccc4n(C)c2=O)C(=O)c2ccccc2-3)cc1	21*	33*	19*	29*	1	15	·	LYPLA1 conf=12;LYPLA2 confirm=12;PAD4 confirm=23*
CCCCCC1CC(CC(=O)NC(=S)Nc2ccc([N+](=O)[O-])cc2)C(=O)O1 (stereo not drawn)	0	3	-1	9	-14	-2	·
CCn1c(=O)c(C(=O)CN2CC(C)OC(C)C2)c(N)n(Cc2ccccc2)c1=O (stereo not drawn)	0	-2	-7	4	-2	0	·
CCNc1ccc2noc3c2c1C(=O)c1ccccc1-3	108*	111*	112*	118*	28*	115*	149*	RBBP9 confirm=-3;Fam108b inh=95*;LYPLA1 conf=108*;LYPLA2 confirm=112*;PAD4 confirm=102*
O=C(N=Nc1c(O)[nH]c2ccccc12)c1cc(NS(=O)(=O)c2cccs2)cc(NS(=O)(=O)c2cccs2)c1	-14	-18	-6	-32	-1	-23	·
CC(C)Oc1ccc(CN2CCC(n3nccc3NC(=O)CCc3ccccc3)CC2)cc1	1	3	0	-2	·	6	·
O=C(Nc1cc(Sc2ccccn2)cc([N+](=O)[O-])c1)c1cccc(F)c1	-8	4	-3	-9	-23	21*	-5
COc1cc(N)ccc1NC(=O)c1cc2ccccc2o1	-1	0	-3	-7	·	-6	·
SMILES	LYPLA1 counter	PME-1 inh	PAD4 FP inh	LYPLA2 inh	RBBP9 inh	Fam108B inh	Fam108b inh conf	others
CC(C)Oc1cccc(C(=O)C2CCCN(C(=O)c3ccc4c(c3)OCO4)C2)c1 (stereo not drawn)	1	11	3	3	·	2	·
N#Cc1c(NC(=O)CSc2nc(N)cc(=O)[nH]2)sc2c1CCCCCC2	6	2	2	20	-8	0	·
Cc1cc(C2=NNC(=NC3CC3)SC2)c(C)n1-c1ccccc1	·	·	·	·	58*	·	·	RBBP9 confirm=22*
Cc1onc(NC(=O)NC(=O)c2c(F)cccc2Cl)c1Br	1	15	-1	4	·	-1	·
O=C(c1cccc(S(=O)(=O)N2CCCC2)c1)N1CCOCC1	-1	7	-2	7	·	·	·
CC(=O)N[C@@H](Cc1c[nH]c2ccccc12)C(=O)NCc1ccccc1	3	-2	0	6	·	1	·
CCCCNc1c2c3c(cccc3n(C)c1=O)C(=O)c1ccccc1-2	42*	75*	90*	54*	24*	45*	49*	RBBP9 confirm=30*;Fam108b inh=25;LYPLA1 conf=39*;LYPLA2 confirm=37*;PAD4 confirm=81*
CN(C)c1ncc(C2=C(Cl)C(=O)C(N3CCCC3)=C(Cl)C2=O)s1	-3	4	7	0	12	26*	-4
COc1cc(N=Nc2cccc(S(N)(=O)=O)c2)c2ccccc2c1N	14*	30*	-11	18	8	34*	14	LYPLA1 conf=-3
CC1=NN(c2ccccc2)C(=O)C1C=Nc1ccc(N(C)C)cc1 (stereo not drawn)	2	10	51*	1	19*	1	·	RBBP9 confirm=15*;PAD4 confirm=1
CCn1c(CSc2nnc(-c3cccnc3)n2-c2ccccc2C)nc2cc(C(=O)O)ccc21	77*	76*	53*	80*	14	69*	90*	Fam108b inh=0;LYPLA1 conf=72*;LYPLA2 confirm=72*
Cn1nc(-c2ccc(Cl)cc2)nc2c(=O)n(C)c(=O)nc1-2	85*	37*	75*	90*	-2	71*	73*	LYPLA1 conf=85*;LYPLA2 confirm=89*

Screening results: PubChem, The Scripps Research Institute Molecular Screening Center
